Assay outcomes: PubChem, several laboratories
The list is not random: actives were taken first. Their share in the collection is about 2.5%.
Arr AP2 block: human beta-arrestin and AP2 interaction inhibition. FITC-arrestin peptide / GST-AP2 beads, flow cytometry; AP2 beta2 appendage carries R879A mutation. inhibition, % at 10 µM. 340,000 tested, 0.31% active;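 active = inhibition above a set limit, near 3 SD of compounds lacking own fluorescence, cut at about 54% in these data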
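Material – GST-tagged AP2 beta2-adaptin appendage (R879A) on 4 µm glutathione beads · Probe or stimulus – fluorescein-tagged arrestin peptide at 50 nM final · Timing – 12 min plus 1 h, RT · Detection – bead flow cytometry, FITC channel · Read-out basis – inhibition as reduced fluorescein signal on beads, percent · Medium – PBS plus Tween 20 (0.05%) and BSA (0.1%)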
UHRF1 binding: UHRF1 methyl-DNA binding inhibition; Q96T88; inhibition, % at 4.4 µM; 370,000 tested, 0.75% active; UHRF1 binding to methylated oligo, TR-FRET; in the data active = inhibition above about 21%;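 note: UHRF1 SRA domain binding a hemimethylated CpG hairpin DNA probe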
MBD2 DNA inh: blocks human MBD2 binding to methylated DNA | inhibition, % at 4.4 µM | TR-FRET, MBD2 binding to methylated oligonucleotide | Q9UBB5 | 370,000 tested, 0.31% active; in the data active = inhibition above about 13%
ABHD5 PLIN5 PPI: ABHD5-PLIN5 protein interaction inhibition; Q00G26+Q8WTS1; Split G. princeps luciferase complementation, luminescence, 4 h; inhibition, % at 4 µM; 360,000 tested, 0.78% active; AID 602281;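 active = inhibition above the mean inhibition across every tested compound plus 3 SD, cut at about 22% in these data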
Rin1 Abl inh: blocks binding of human Rin1 to Abl | P00519+Q13671 | inhibition, % at 7.35 µM | TR-FRET Rin1/Abl binding, biochemical | 360,000 tested, 0.4% active; in the data active = inhibition above about 5%, passing the limit was not always enough
Beta2AR agonist: agonists of human beta-2 adrenergic receptor inducing internalization; Am2.2-beta2AR cells, FAP receptor internalization, flow cytometry; 340,000 tested, 0.43% active; AID 504454; response, % (no concentration beside the values); P07550;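 active = response above a set limit, near 3 SD of response in nonfluorescent compounds, cut at about 42% in these data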
Target sequence (P07550 whole entry, looked up): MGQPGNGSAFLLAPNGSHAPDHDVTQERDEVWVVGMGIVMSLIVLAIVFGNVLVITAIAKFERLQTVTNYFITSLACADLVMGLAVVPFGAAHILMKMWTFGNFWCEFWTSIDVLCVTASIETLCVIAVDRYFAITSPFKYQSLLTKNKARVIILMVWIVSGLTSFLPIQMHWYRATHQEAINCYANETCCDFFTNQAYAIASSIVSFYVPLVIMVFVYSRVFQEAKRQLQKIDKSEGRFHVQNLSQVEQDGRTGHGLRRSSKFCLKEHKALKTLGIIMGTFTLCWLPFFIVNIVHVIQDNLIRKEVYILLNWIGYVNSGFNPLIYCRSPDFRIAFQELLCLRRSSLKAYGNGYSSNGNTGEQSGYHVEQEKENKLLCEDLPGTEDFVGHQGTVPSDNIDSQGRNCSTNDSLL
Rin1 Abl conf: Rin1-Abl interaction inhibition confirmation; inhibition, % at 7.35 µM; shares compounds with Rin1 Abl inh; 1,300 tested, 49% active; AID 602124; TR-FRET Rin1-Abl binding, purified proteins
GFP quencher: GFP fluorescence interference artifact; shares compounds with Rin1 Abl inh; inhibitors/quenchers counterscreen; inhibition, % at 6.75 µM; 1,300 tested, 8.5% active; AID 602125;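 note: ABL1-eGFP fusion protein alone without its partner RIN1-SBP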
GFP quench DR: quenches GFP in dose response, Rin1-Abl counter-screen; shares compounds with Rin1 Abl inh; GFP fluorescence interference/quenching counterscreen; IC50, µM; 230 tested, under 10 active; AID 602182; call rule not given here;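 note: ABL1-eGFP fusion protein alone without its RIN1 binding partner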
Large screens that a line does not name were inactive (follow-up assays come after a bar, where shown). Cut-off read from the data, not from the text of the source, unless noted: active = inhibition above about 6.5%; inactive = the rest.

CC1COCC(C)N1S(=O)(=O)c1ccc2c(c1)CCN2C(=O)C1CCC1 (stereo not drawn)	none (no result: Arr AP2 block, ABHD5 PLIN5 PPI, Rin1 Abl inh, Beta2AR agonist)
CC1OC(Oc2c(-c3cc(O)c(O)c(O)c3)oc3cc(O)cc(O)c3c2=O)C(O)C(O)C1O (stereo not drawn)	Rin1 Abl inh 42 | Rin1 Abl conf 45 | GFP quencher 15
COC(=O)[C@]12C[C@H](CC(=O)NCC3CCCCC3)C(=O)N(Cc3ccco3)C1=C[C@H](C1CCCC1)O[C@@H]2C	none (no result: Arr AP2 block, ABHD5 PLIN5 PPI, Rin1 Abl inh, Beta2AR agonist)
OCCCNc1ncnc2c1ncn2[C@H]1CN(Cc2ccc(-c3ccccc3)cc2)C[C@@H](CO)O1	Rin1 Abl inh 19 (no result: Arr AP2 block, Beta2AR agonist) | Rin1 Abl conf 22 | GFP quencher inactive | GFP quench DR inactive
O=C(Cn1[nH]c(=O)c2ccccc2c1=O)Nc1ccc(-c2nnc3n2CCCCC3)cc1	Rin1 Abl inh 11.8 | Rin1 Abl conf 10.4 | GFP quencher inactive
CCCC/C=C1/[C@@H](C(C)C)N(Cc2ccc3c(c2)OCO3)C2=N[C@H](c3ccccc3)CC(=O)N21	none (no result: Arr AP2 block, ABHD5 PLIN5 PPI, Rin1 Abl inh, Beta2AR agonist)
O=C(Nc1ccc(C(=O)OC[C@@H]2CCCN3CCCC[C@H]23)cc1)c1cccc(Br)c1	Rin1 Abl inh 8.5 | Rin1 Abl conf 10.4 | GFP quencher inactive
O=C(NC1CCCc2ccccc21)C1CCCN(S(=O)(=O)c2cnc[nH]2)C1 (stereo not drawn)	Rin1 Abl inh 7.3 | Rin1 Abl conf inactive | GFP quencher inactive
CCOc1ccc(NC(=O)Nc2ccc3c(c2)nc(C)n3C)cc1	Rin1 Abl inh 5.7 | Rin1 Abl conf 11 | GFP quencher inactive
CN(C(=O)c1ccc(NC(=O)Cc2ccc(NC(=O)C3CCN(C(=O)C4CC4)CC3)cc2)cc1)C1CC1	Rin1 Abl inh 37.0 | Rin1 Abl conf 34.1 | GFP quencher inactive | GFP quench DR inactive
CC1(c2nnnn2-c2ccc3ccccc3c2)CSCC(=O)N1C1CC1 (stereo not drawn)	none (no result: Arr AP2 block, ABHD5 PLIN5 PPI, Rin1 Abl inh, Beta2AR agonist)
CC1=C(SCc2ccccc2)C(=O)c2ccccc2C1=O	none
COc1ccc(C(=O)Nc2ccc3c(c2)nc(CN2CCN(C(C)=O)CC2)n3C)cc1	none
CC12CN3CC(C)(CN(C1)C3c1ccccc1F)C2 (stereo not drawn)	Rin1 Abl inh 6.1 | Rin1 Abl conf inactive | GFP quencher inactive
CC[C@]12c3[nH]c4ccc(Cl)cc4c3CCN1C(=O)[C@@H](CC(=O)NCC13CC4CC(CC(C4)C1)C3)C[C@@H]2C(=O)N1CCN(C(=O)c2ccco2)CC1	Rin1 Abl inh 20.5 | Rin1 Abl conf 16.0 | GFP quencher inactive
Clc1ccc(C2=NN(c3ccccc3)C(c3ccco3)C2)cc1 (stereo not drawn)	none
CS(=O)(=O)c1ccc(Cl)c(NC(=O)c2ccc3ccccc3c2)c1	none
COc1cc2nc(Nc3ccc(C)c(C)c3)nc(N)c2cc1OC	none
Cc1cccc(N2CCN(C(=O)c3cc(S(=O)(=O)N(C)C)ccc3Cl)CC2)c1C	none (no result: Arr AP2 block, ABHD5 PLIN5 PPI, Rin1 Abl inh, Beta2AR agonist)
CC(=O)N1N=C(c2cccc(NS(C)(=O)=O)c2)CC1c1cccs1 (stereo not drawn)	none
CC1NC(=O)NC1CCCCCC(=O)Nc1ccc(F)cc1 (stereo not drawn)	Rin1 Abl inh 84 | Rin1 Abl conf 98 | GFP quencher inactive | GFP quench DR inactive
COC(=O)C1CN(Cc2ccc(Cl)cc2)CCS(=O)(=O)N1Cc1cn(Cc2ccc(Cl)cc2)nn1 (stereo not drawn)	none (no result: Arr AP2 block, ABHD5 PLIN5 PPI, Rin1 Abl inh, Beta2AR agonist)
N=C(N)c1ccc(N=Nc2c(O)ccc3c2[nH]c2ccccc23)cc1	Rin1 Abl inh 22 | Rin1 Abl conf 24 | GFP quencher 20
O=C(Cn1cc(COc2ccccc2[N+](=O)[O-])nn1)c1ccc(O)cc1	Rin1 Abl inh 7.7 | Rin1 Abl conf inactive | GFP quencher inactive
Cc1ccc2nc(-c3ccc(NC(=O)CSc4nnc(-c5cc(-c6ccc(F)cc6)n[nH]5)n4N)cc3)sc2c1	none (no result: Arr AP2 block, ABHD5 PLIN5 PPI, Rin1 Abl inh, Beta2AR agonist)
COc1cc(C(=O)Nc2ccc(O)cc2C(=O)O)ccc1OC(C)=O	Rin1 Abl inh 71.2 | Rin1 Abl conf 72.1 | GFP quencher inactive | GFP quench DR inactive
O=c1[nH]c(CSc2ccccn2)nc2c1oc1ccccc12	Rin1 Abl inh 9.9 | Rin1 Abl conf inactive | GFP quencher inactive
O=C(Nc1ccc(Oc2ccccc2)cc1)C1CCN(c2c3c(nc4ncnn24)CCC3)CC1	Rin1 Abl inh 6.0 | Rin1 Abl conf 11.7 | GFP quencher inactive
C=CCn1c(SCC(=O)Nc2ccc(CCCC)cc2)nnc1-c1ccc(Cl)cc1	none (no result: Arr AP2 block, ABHD5 PLIN5 PPI, Rin1 Abl inh, Beta2AR agonist)
COCCNc1ncnc2c1ncn2[C@H]1CN(Cc2ccc(-c3ccccc3)cc2)C[C@@H](CO)O1	Rin1 Abl inh 9.6 (no result: Arr AP2 block, Beta2AR agonist) | Rin1 Abl conf 11 | GFP quencher inactive
COc1ccc(NC(=O)Cn2c(=O)n(CC3CCCO3)c(=O)c3cc(OC)c(OC)cc32)cc1OC (stereo not drawn)	Rin1 Abl inh 9.9 | Rin1 Abl conf 8.8 | GFP quencher inactive
CC(C)=C1SC(N2CCCCC2)=NC1=O	none
Cc1ccccc1N(CC(=O)N1CCN(c2ccccc2)CC1)S(C)(=O)=O	none
Cc1ccnc(NC(c2ccccc2O)c2oc(CO)cc(=O)c2O)c1 (stereo not drawn)	Rin1 Abl inh 27.2 | Rin1 Abl conf 9.8 | GFP quencher inactive
Cc1cc(C)cc(NC(=O)COC(=O)CCC2CCCC2)c1	none
N#Cc1ccc(Cn2ccc3ccc(-c4ccc5ccn(C(=O)C6CCCCC6)c5c4)cc32)cc1	none (no result: Arr AP2 block, ABHD5 PLIN5 PPI, Rin1 Abl inh, Beta2AR agonist)
Cc1c(Cl)cccc1N=C(N)N=C(N)N	Rin1 Abl inh 9.1 | Rin1 Abl conf inactive | GFP quencher inactive
CN(Cc1ccccc1)C(=O)CN1C(=O)NC2(CCCc3sccc32)C1=O (stereo not drawn)	none (no result: Arr AP2 block, Beta2AR agonist)
O=C(Nc1ccccc1C(=O)O)c1cccc(C(=O)Nc2ccccc2C(=O)O)c1	none
COCCCNC(=O)C[C@H]1C[C@@]2(C(=O)OC)C(=C[C@H](C(C)C)O[C@@H]2C2CC2)N(Cc2ccco2)C1=O	none (no result: Arr AP2 block, ABHD5 PLIN5 PPI, Rin1 Abl inh, Beta2AR agonist)
Cc1cc(C(=O)O[C@@H]2CCC[C@@]3(C(=O)N(Cc4ccccc4)c4ccccc43)[C@H]2NC(=O)CCc2ccccc2)no1	none (no result: Arr AP2 block, ABHD5 PLIN5 PPI, Rin1 Abl inh, Beta2AR agonist)
COC(=O)C1=C(C)N(C)C(=O)NC1c1cc2c(cc1[N+](=O)[O-])OCO2 (stereo not drawn)	Rin1 Abl inh 15 | Rin1 Abl conf 11 | GFP quencher inactive
CCN(CC)c1nc2c3c(nc4c(c3c1C#N)CC(=O)N4c1ccc(Cl)cc1)NC(C)=N2	Rin1 Abl inh 15 | Rin1 Abl conf 14 | GFP quencher inactive
